# Laboratory results from PubChem BioAssay AID463079 (The Scripps Research Institute Molecular Screening Center, 2010).
# Screen size: about 330,000 compounds; about 2,000 (0.61%) were called active. Only a selection was taken, and actives are over-represented in it overall. Unmarked numbers belong to inactive results.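 How the source made its calls: active means inhibition above that plate's mean sample inhibition plus 3 SD (cut at about 26% in these data); inactive means the rest.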
# Test: nonselective Gq signaling inhibition in CHO cells – cell-based, fluorescence, Fluo-8 calcium dye, counter-screen for OX1R antagonist project, primary screen (AID 463079);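 further: 0% = ATP-challenged DMSO wells and 100% = DMSO wells without ATP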
# Settings: parental CHO-K1, ATP-induced calcium, Fluo-8 fluorescence; at 5.6 µM; stronger effect = higher value
# Outline: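 Test system: untransfected parental CHO cell line. Compound: one dose, 5.6 µM nominal. Detection: intracellular calcium via Fluo-8 no-wash fluorescent dye. Measure: % inhibition. Benchmarks: ATP-challenged DMSO wells low, unchallenged DMSO wells high.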
row,SMILES,inhibition
1,c1ccc(-c2cc3c(NCC4COc5ccccc5O4)ncnc3s2)cc1 (centres undefined),2.37%
2,Cc1cccc(NC(=S)NCCc2ccc(F)cc2)c1C,-8.34%
3,CCOC1CCCCC1NS(=O)(=O)c1ccc(Cl)cc1 (centres undefined),-18.7%
4,COc1ccc(C(=O)Nc2cc(S(=O)(=O)N3CCCC3)ccc2Cl)cc1,-15.8%
5,C[C@@H](NC(=O)OC(C)(C)C)c1nnc(S(=O)(=O)Cc2ccccc2)o1,51.1% (active)
6,CNS(=O)(=O)c1ccc(C(=O)NCC(=O)NCCc2ccc3c(c2)OCCO3)cc1,-17.8%
7,CN1CCN(C(=O)N2c3ccccc3CCc3ccccc32)CC1,-14.7%
8,N#C/C(=C/c1ccc(Cl)cc1)NC(=O)c1ccccc1,50.3% (active)
9,Cc1nc(CNS(=O)(=O)c2cc([N+](=O)[O-])ccc2C)cs1,-14.4%
10,CC(C)CC(CCc1ccccc1)OS(N)(=O)=O (centres undefined),-9.01%
11,Cc1nc2ccccc2cc1OCc1ccc(F)cc1,54.1% (active)
12,COc1ccc(C(=O)NC2CC(C)(C)Cc3c2cnn3-c2ccccc2C)o1 (centres undefined),-22.6%
13,CSc1ccccc1C(=O)Nc1cccc(C(C)=O)c1,-10%
14,Cc1cc(C)n(CCC(=O)N2CCN(S(=O)(=O)c3ccc(C)c(C)c3)CC2)n1,-19%
15,CC(=O)c1ccc(NC(=S)NC(=O)CC(C)C)cc1,7.82%
16,O=C(CSc1ncn[nH]1)Nc1nsc(-c2ccccc2)n1,0.25%
17,O=S(=O)(c1cccc(Cn2nnc(-c3ccc(F)cc3)n2)c1)N1CCOCC1,41.7% (active)
18,C=C(Br)CN1CCN(CC(=C)Br)CC1,4.29%
19,O=C(c1cc(COc2ccc(F)c(F)c2)on1)N1CCOCC1,-5.07%
20,COc1cc(/C(=C/c2ccccc2)c2ccccc2)c2c(c1)oc1ccccc12,-12.8%
21,FC(F)(F)C1CCCN(c2nsc3ccccc23)C1 (centres undefined),51.7% (active)
22,CCN(CC)S(=O)(=O)c1ccc(N(C)CCc2ccc(OC)c(OC)c2)nc1,-13.7%
23,CC[C@]12c3[nH]c4ccc(OC)cc4c3CCN1C(=O)C(CC(=O)NCc1ccco1)C[C@@H]2C(=O)N1CCN(C(=O)C2CC2)CC1 (some centres undefined),-3.18%
24,CCc1ccccc1NC(=O)c1ccc2snnc2c1,-1.87%
